Measurements: PMC3158287 (Nature chemical biology, 2011)
Changes are numbered by the printed parent chain.

Experiments:
OSBP-Myc-His = target: T1, OSBP-Myc-His (Homo sapiens, UniProt P22059); assay: [3H]25-OHC charcoal-dextran binding assay, wild-type OSBP-Myc-His
T1 sequence (P22059 1-807): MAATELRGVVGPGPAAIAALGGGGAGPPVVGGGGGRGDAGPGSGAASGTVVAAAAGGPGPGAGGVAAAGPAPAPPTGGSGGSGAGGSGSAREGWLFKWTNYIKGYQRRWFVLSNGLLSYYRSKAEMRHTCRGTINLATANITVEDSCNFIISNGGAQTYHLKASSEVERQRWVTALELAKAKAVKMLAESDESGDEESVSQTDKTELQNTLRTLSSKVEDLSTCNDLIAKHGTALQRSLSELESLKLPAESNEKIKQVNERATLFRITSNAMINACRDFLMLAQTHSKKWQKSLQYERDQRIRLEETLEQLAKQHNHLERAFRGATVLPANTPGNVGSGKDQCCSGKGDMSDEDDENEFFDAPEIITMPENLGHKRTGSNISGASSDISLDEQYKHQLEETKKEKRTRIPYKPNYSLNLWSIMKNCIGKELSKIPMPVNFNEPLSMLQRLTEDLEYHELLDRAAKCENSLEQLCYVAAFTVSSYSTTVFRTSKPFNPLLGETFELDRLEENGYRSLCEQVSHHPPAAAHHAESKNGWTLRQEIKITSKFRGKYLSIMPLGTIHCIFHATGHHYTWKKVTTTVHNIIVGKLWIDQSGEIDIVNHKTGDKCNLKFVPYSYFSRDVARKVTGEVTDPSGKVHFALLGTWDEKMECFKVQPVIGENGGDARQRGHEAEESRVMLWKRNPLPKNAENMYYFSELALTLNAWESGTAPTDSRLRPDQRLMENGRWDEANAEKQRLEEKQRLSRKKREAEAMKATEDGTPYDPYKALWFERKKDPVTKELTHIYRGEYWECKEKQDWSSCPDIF

ORP4L-Myc-His = target: T2, ORP4L-Myc-His (Homo sapiens, UniProt Q969R2); assay: [3H]25-OHC charcoal-dextran binding assay, ORP4L-Myc-His
T2 sequence (Q969R2 1-916): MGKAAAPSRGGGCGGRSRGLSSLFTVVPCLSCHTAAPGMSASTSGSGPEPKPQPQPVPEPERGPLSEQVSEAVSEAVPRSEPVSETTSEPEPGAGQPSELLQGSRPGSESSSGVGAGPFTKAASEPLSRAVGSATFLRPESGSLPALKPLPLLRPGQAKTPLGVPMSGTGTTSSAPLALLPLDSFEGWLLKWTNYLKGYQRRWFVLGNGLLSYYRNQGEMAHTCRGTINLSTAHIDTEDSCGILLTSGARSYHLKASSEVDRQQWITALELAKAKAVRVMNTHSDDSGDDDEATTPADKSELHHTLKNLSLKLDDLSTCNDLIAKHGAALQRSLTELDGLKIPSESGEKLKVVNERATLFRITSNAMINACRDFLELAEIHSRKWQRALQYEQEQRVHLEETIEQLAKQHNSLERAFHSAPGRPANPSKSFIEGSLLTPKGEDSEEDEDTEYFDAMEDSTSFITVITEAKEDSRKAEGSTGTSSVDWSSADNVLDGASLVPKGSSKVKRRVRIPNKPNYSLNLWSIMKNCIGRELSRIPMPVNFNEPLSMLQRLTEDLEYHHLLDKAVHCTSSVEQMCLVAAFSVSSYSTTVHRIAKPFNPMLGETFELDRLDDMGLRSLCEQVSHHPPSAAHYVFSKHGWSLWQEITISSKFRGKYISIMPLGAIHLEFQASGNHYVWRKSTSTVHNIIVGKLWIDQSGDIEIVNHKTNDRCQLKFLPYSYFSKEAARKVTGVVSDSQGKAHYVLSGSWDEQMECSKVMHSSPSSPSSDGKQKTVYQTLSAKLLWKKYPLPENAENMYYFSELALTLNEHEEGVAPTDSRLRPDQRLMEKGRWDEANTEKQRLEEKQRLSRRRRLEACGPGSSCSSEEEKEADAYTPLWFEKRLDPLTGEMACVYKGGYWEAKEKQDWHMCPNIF

HCT-116 p21^−/− cells [1] = assay: Cell viability assay, HCT-116 p21-/-; format: cell-based, human; settings: GI50 after 48 h
Summary of the method: (§1)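 HCT-116 p21+/+ and p21−/− cells were seeded in 96-well plates and rested 24 h. A time-zero plate was read with CellTiter-Blue (resazurin) after 90 min at 37 °C, fluorescence 544 nm ex / 590 nm em. Serially diluted test compound was added as 4× solution. Viability was re-read at 48 h and GI50 derived. For coadministration, 10 μM 25-OHC was added with test compound at 250 nM or 10 nM.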

OSBP [2] = target: T3, OSBP (Homo sapiens, UniProt P22059); assay: OSBP localization by immunofluorescence microscopy, HCT-116; format: cell-based; settings: HCT-116 cells, 4 h; 5 μM schweinfurthin A, 10 nM OSW-1, 20 nM cephalostatin 1
T3 sequence (P22059 1-807): T1 sequence (P22059 1-807)
Summary of the method: (§2)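 Cells on coverslips were grown 72 h, then given test compound or vehicle (4 h for HCT-116). They were fixed 10 min in 3.7% formaldehyde/PBS and permeabilised 5 min in 0.5% Triton X-100. Blocking used Image-iT FX, then 1% BSA/PBS. Rabbit anti-OSBP (N-terminus) and mouse anti-p230 were applied overnight at 4 °C, then Alexa Fluor secondaries for 60 min with Hoechst 33258. Imaging was by confocal microscopy.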

human cancer cell lines [3] = settings: cited from earlier work
OSBP^M446W = target: T4, OSBP^M446W (Homo sapiens, UniProt P22059, M446W); assay: [3H]25-OHC binding assay, OSBP M446W mutant
T4 sequence (P22059 1-807 M446W): T1 sequence (P22059 1-807) with M446W

OSBP^V582M = target: T5, OSBP^V582M (Homo sapiens, UniProt P22059, V582M); assay: [3H]25-OHC binding assay, OSBP V582M mutant
T5 sequence (P22059 1-807 V582M): T1 sequence (P22059 1-807) with V582M

[4] = system: HCT-116 p21^−/− cells stably transfected with shOSBP or shNT; assay: OSBP shRNA knockdown and dose-shift experiment; format: cell-based, human; settings: 72 h
Summary of the method: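 HCT-116 p21−/− cells were stably transfected with OSBP-targeting or nontargeting shRNA in the pSIREN-RetroQ vector. […] Values are mean ± s.d. of 3–4 experiments, compared with shNT cells by two-tailed Student's t-test.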

[5] = system: HeLa cells overexpressing wild-type OSBP; assay: Overexpression-viability assay, wild-type OSBP-Myc-His; format: cell-based, human; settings: 48 h, versus lacZ
[6] = system: HeLa cells overexpressing ORP4L; assay: Overexpression-viability assay, ORP4L-Myc-His; format: cell-based, human; settings: 48 h, versus lacZ
HCT-116 cells = assay: Suppression of antiproliferative activity by 25-OHC coadministration; format: cell-based, human
Summary of the method: as §1

OSBP [7] = target: T3, OSBP; assay: OSBP localization by immunofluorescence microscopy, A549; format: cell-based; settings: A549 cells
Summary of the method: as §2

OSBP [8] = target: T3, OSBP; assay: OSBP protein levels by western blotting; format: cell-based; settings: HCT-116 cells
Summary of the method: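 HCT-116 cells were treated with test compound at 50 nM or 10 nM over a time course including 24 h. Some samples also received proteasome inhibitor MG-132 or lactacystin. OSBP was measured by western blotting with polyclonal rabbit anti-OSBP (N-terminus) antibody. Data are n = 3, compared with vehicle-treated cells by two-tailed Student's t-test.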

CERT = CERT protein amount in treated cells; format: cell-based, human; settings: GI90 concentration, HCT-116 or A549 cells
[9] = system: sphingomyelin biosynthesis in CHO-K1 cells; assay: Sphingomyelin biosynthesis, [3H]serine pulse labeling, CHO-K1; format: cell-based, Chinese hamster; settings: CHO-K1 cells
human cancer cell lines [10] = format: cell-based
HCT-116 p21^−/− cells [11] = settings: cited from earlier work

CC1C2C(CC3C4CCC5Cc6nc7c(nc6CC5(C)C4CC(O)C32C)CC2CC(O)C3C4=CC5OC6(CCC(C)(O)CO6)C(C)C5(O)C4(C)C(O)CC3C2(C)C7)OC12CCC(C)(C)O2 (stereo not shown) [ritterazine B]
Ki (OSBP-Myc-His): 28 ± 4 nM | Ki (ORP4L-Myc-His): > 360 nM | p21^−/− selectivity of growth inhibition (HCT-116 p21^−/− versus wild-type) (HCT-116 p21^−/− cells [1]): selectively growth-inhibitory | OSBP localization (OSBP [2]): This effect was also observed | GI50 (half-maximal inhibitory concentration) (human cancer cell lines [3]): nanomolar range

C[C@@H]1[C@]2(O[C@H]3C=C4[C@@H]5CC[C@H]6Cc7nc8c(nc7C[C@]6(C)[C@H]5C[C@@H](O)[C@]4(C)[C@]31O)C[C@@H]1CC[C@H]3C4=CC[C@@H]5[C@H](C)[C@@]6(OC[C@]45C(=O)C[C@@H]3[C@@]1(C)C8)OC(C)(C)C[C@H]6O)O[C@](C)(CO)C[C@H]2O [cephalostatin 1, Cephalostatin 1]
Ki (OSBP^M446W): 31 nM | Ki (OSBP^V582M): 31 nM | p21^−/− selectivity of growth inhibition (HCT-116 p21^−/− versus wild-type) (HCT-116 p21^−/− cells [1]): selectively growth-inhibitory | Sensitization by OSBP shRNA knockdown (GI50 shift shOSBP vs shNT) [4]: four | Desensitization factor by OSBP overexpression (relative GI30) [5]: 2–5 | Desensitization factor by ORP4L overexpression (relative GI30) [6]: 2–5 | Effect of 10 μM 25-OHC coadministration on growth inhibition (HCT-116 cells; HCT-116 cells, 250 nM cephalostatin 1 or 10 nM OSW-1): nearly complete desensitization | inhibition at 0.25 µM (HCT-116 cells; Homo sapiens, HCT-116, 48 h, read-out: Growth inhibition when administered alone): > 75% | OSBP localization (OSBP [2]): partially localize to the plasma membrane | OSBP localization (OSBP [7]): dispersal or vesiculation of OSBP | Reduction in OSBP protein levels (OSBP [8]; 50 nM, 24 h): approximately 75% | Amount of CERT protein (CERT): not affected | GI50 (half-maximal inhibitory concentration) (human cancer cell lines [3]): nanomolar range

C[C@H](CCCC(C)(C)O)[C@H]1CC[C@H]2[C@@H]3CC=C4C[C@@H](O)CC[C@]4(C)[C@H]3CC[C@]12C [25-OHC, 25-hydroxycholesterol, reference compound]
Kd (OSBP^M446W): 41 nM | Kd (OSBP^V582M): 82 nM | Effect on OSBP levels (compound alone) (OSBP [8]; 25-OHC 10 μM): did not affect OSBP levels | Increase in the biosynthesis of sphingomyelin ([9]; 5 μM, 6 h): approximately four | Effect on sphingomyelin biosynthesis ([9]; GI90 dose (15 μM)): robust stimulation | Cytotoxicity (human cancer cell lines [10]): not cytotoxic at concentrations up to 10 μM

CC(/C=C/C=C(C)/C=C/C=C(\C)C(=O)O)=C1/C(=O)C[C@H]2[C@@]3(C)CCC(=O)C(C)(C)[C@@H]3CC[C@]12C [stellettin E]
Times more growth-inhibitory to HCT-116 p21^−/− cells than to HCT-116 wild-type cells (HCT-116 p21^−/− cells [11]): 117 times
